A selection follows.
Apaf-1 act: activators of human Apaf-1 apoptosome, primary screen, biochemical, DEVD-Rh110 fluorescence, uHTS. AID 489031, 2010. Apaf-1 apoptosome caspase-3 activation; active compounds read low. Apoptotic protease-activating factor 1 (Homo sapiens), O14727. activity change, negative = activation, % at 20 µM. hit rate 0.31% among 330,000;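 active = activity change at or below -40% at 20 µM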
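Schedule: 30 min preincubation, 50 min reaction, room temperature / System: biochemical Apaf-1 apoptosome reconstitution / Medium: 20 mM HEPES pH 7.5 with CHAPS, BSA / Evaluation: Caspase-3 cleavage activity downstream of Apaf-1 activation / Detection: Caspase-3-released Rh110 fluorescence, 540 nm emission, 480 nm excitation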
Rh110 act interf: Rh110 fluorescence interference by putative Apaf-1 activators, confirmation, artefact control for Apaf-1 activator project, biochemical, 20 µM; shares compounds with Apaf-1 act; quenched caspase reaction, Ex480/Em540; 980 tested, under 10 active; fluorescence interference (activity change), % at 20 µM, hits read low;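 active = mean activity change at or below -40% when tested at 20 µM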
Apaf-1 act conf2: Apaf-1 activators, single-dose retest, confirmation, biochemical, fluorescence, DEVD-Rh110, 20 µM | shares compounds with Apaf-1 act | reconstituted apoptosome caspase-3 activity; active compounds read low | activity change, negative = activation, % at 20 µM | hit rate 5% among 980 | AID 504617, 2011;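 active = mean activity change at or below -40%, meaning activation of 40% or more, at 20 µM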
Of the large screens only hits and unclear results are named; the others gave an inactive call (follow-up assays come after a bar, where shown).

NC(=O)C1(N2CCCCC2)CCN(C(=S)Nc2cccc(Cl)c2)CC1	Apaf-1 act -43 | Rh110 act interf inactive | Apaf-1 act conf2 inactive
O=S(=O)(Nc1ccc(S(=O)(=O)Nc2ncccn2)cc1)c1ccccc1	Apaf-1 act -510 | Rh110 act interf inactive | Apaf-1 act conf2 inactive
COc1ccc(CCN2C(=O)C3C4CC(C5C(C(=O)NN)=NOC45)C3C2=O)cc1OC (stereo unspecified)	Apaf-1 act -311.6 | Rh110 act interf inactive | Apaf-1 act conf2 inactive
Oc1ccc(/C=N/Nc2cc(N3CCCC3)nc(N3CCCC3)n2)cc1	none
CN(C)S(=O)(=O)Oc1cccc(C(=O)Nc2ccc(Cl)c(Cl)c2)c1	Apaf-1 act -40.4 | Rh110 act interf inactive | Apaf-1 act conf2 inactive
COc1cc(/C=C/c2nc(N)nc(-c3ccccc3O)n2)cc(OC)c1OC	Apaf-1 act -517.1 | Rh110 act interf inactive | Apaf-1 act conf2 inactive
C[C@H](CO)N1C[C@H](C)[C@@H](CN(C)Cc2ccc(-c3ccccc3)cc2)Oc2c(NC(=O)Cc3ccccc3)cccc2C1=O	none
COc1ccc(/C=N/NC(=O)c2nn(-c3ccccc3)c(=O)c3c(N)scc23)cc1	none
COC(=O)c1ccccc1N/C=C1\CCc2c(c(C)nn2-c2ccccn2)C1=O	none
Fc1ccc(NC(=S)Nc2cccc3ccccc23)cc1	none
COc1ccc2cnn(-c3ccc(OC(F)(F)F)cc3)c(=O)c2c1OC	Apaf-1 act -49.3 | Rh110 act interf inactive | Apaf-1 act conf2 inactive
O=C(Cn1nc(-c2ccccc2Cl)ccc1=O)Nc1ccccc1-c1ccccc1	none
COc1cccc(C(C[N+](=O)[O-])c2c(C)[nH]n(-c3ccccc3)c2=O)c1 (stereo unspecified)	none
O=C(CSc1ccc2nnc(CCNC(=O)c3ccccc3)n2n1)Nc1ccccc1	Apaf-1 act -293 | Rh110 act interf inactive | Apaf-1 act conf2 inactive
COCCN(Cc1ccccc1)C(=O)c1cccc(S(=O)(=O)N2CCN(c3ccccc3)CC2)c1	none
CC(C)(C)NS(=O)(=O)c1ccc(CCC(=O)O)cc1	Apaf-1 act -99
COc1ccc(N=C2C(=Nc3ccc(OC)cc3)N(c3ccc(OC)cc3)C(=S)N2c2ccccc2)cc1	none
CC(=O)Nc1cccc(NC(=S)Nc2cccc3ccccc23)c1	none
C#CCOCCOCCOCCNc1nc(N2CCN(C(=O)CCCCCCCCCCNC(=O)[C@@H](CCSC)n3cc(CCO)nn3)CC2)nc(N2CCN(C(=O)CCCCCCCCCCNC(=O)[C@H](CCC(=O)O)n3cc(CCCCCN)nn3)CC2)n1	none
CCOc1c(O)ccc(/C=C2\SC(=S)NC2=O)c1[N+](=O)[O-]	none
O=c1[nH]nc(CNc2ccc(O)cc2)c2ccccc12	none
COc1cc2c(cc1OC)CN(Cc1cc(=O)n3c(-c4ccccc4)csc3n1)CC2	none

Bioassay records as filed in PubChem BioAssay.
